Assays:
HCT-116 [1] = assay: Cytotoxicity against human HCT116 cells assessed as reduction of [3H]thymidine incorporation after 72 hrs by scintillation counting; type: functional, cell-based
In short: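 HCT-116 cells were seeded 24 h before compound and treated with serial dilutions in triplicate for 72 h at 37 °C. [³H]thymidine (1 µCi per well) was added for the last 6 h, and incorporation was read by scintillation counting. IC50 came from nonlinear sigmoidal regression (top 100%, bottom 0%, variable slope). Values are means of at least three independent determinations, with SEM from the individual IC50s.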

PBMC = assay: Inhibition of LPS-induced TNFalpha production in human PBMC preincubated 1 hr prior to LPS stimulation measured after 18 to 20 hrs by ELISA; type: functional, cell-based
In short: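 PBMC were isolated by Ficoll-Hypaque density centrifugation and plated at 2 × 10⁵ cells in triplicate. Compounds in DMSO (0.25% final) were added 1 h before stimulation with LPS from S. abortus equi at 1 ng/ml. After 18–20 h at 37 °C in 5% CO₂, supernatant TNF-α was measured by ELISA. IC50 values are means of at least three determinations.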

Phosphodiesterase 4 = Phosphodiesterase 4 (Homo sapiens, UniProt P27815+Q08499+Q07343+Q08493); assay: Inhibition of human PDE4 expressed in U937 cells using [3H]cAMP as substrate after 30 mins; conditions: u-937
In short: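 PDE4 was purified from U937 human monocytic cells by gel filtration. Reactions ran in 50 mM Tris–HCl pH 7.5 with 5 mM MgCl₂, 1 µM cAMP and 10 nM [³H]-cAMP for 30 min at 30 °C. They were stopped by boiling, treated with snake venom (1 mg/ml) and separated on ion-exchange resin. Substrate consumption stayed below 15%. IC50 values are means of at least three determinations, with SEM.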

[2] = Inhibition of tubulin polymerization at 5 uM after 60 mins by spectrophotometry
[3] = Solubility of the compound at pH 7.4 after 4 hrs by UV-Vis spectrophotometry; type: physicochemical; conditions: buffer
In short: (§1)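 A suspension of about 1 mg/mL (0.5 mL) in pH 5.0 or pH 7.4 buffer was stirred at 400 rpm for 4 h and then filtered. Concentration was determined by UV-vis plate reading (200–400 nm) against standard curves for each compound. Replicate measurements were made at pH 5.0.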

[4] = Solubility of the compound at pH 5 after 4 hrs by UV-Vis spectrophotometry; type: physicochemical; conditions: buffer; in short: as §1
[5] = Inhibition of tubulin polymerization at 10 uM after 60 mins by spectrophotometry
Plasma [6] = assay: Stability in human plasma assessed as formation of (E/Z)-3-(3-Ethoxy-4-methoxyphenyl)-3-(3-hydroxy-4- methoxyphenyl)acrylonitrile […] by LC-MS/MS analysis; type: ADME, cell-free; conditions: 20 min
HCT-116 [7] = assay: Antitumor activity against human HCT116 cells xenografted in SCID mouse assessed as reduction in tumor volume at 20 mg/kg, ip qd measured twice weekly relative to control; type: functional; parameters: scale not given: the % may be the effect or the level left; conditions: route intraperitoneal
In short: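 Female SCID mice, 6–8 weeks old, inoculated s.c. in the right hind leg with 2 × 10⁶ HCT-116 cells in sterile PBS. On day 8, mice with 75–125 mm³ tumors were randomized and dosed ip in CMC-Tween vehicle (0.5% carboxymethylcellulose, 0.25% Tween 80 in water). Tumors were measured twice weekly by caliper, volume W² × L / 2, and compared with vehicle.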

Plasma [8] = assay: Stability in human plasma assessed as formation of (E/Z)-3-(3-Amino-4-methoxyphenyl)-3-(3-ethoxy-4- methoxyphenyl)acrylonitrile by LC-MS/MS analysis; type: ADME, cell-free
In short: (§2)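 Analogs were incubated in human plasma at 37 °C and sampled at 0, 0.5, 1, 2, 3, 4, 6, 8 and 24 h. Samples were quenched in acetonitrile with 0.1% formic acid and internal standard, centrifuged, and analysed by LC–MS/MS in MRM mode on a C18 monolithic column with an aqueous acetonitrile/0.1% formic acid gradient. Percentage remaining was taken from analyte/IS peak-area ratios relative to time zero.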

[9] = Stability in human plasma assessed as half life by LC-MS/MS analysis; type: ADME, cell-free; in short: as §2

Structure (SMILES) | IC50 (HCT-116 [1]) | IC50 (PBMC) | IC50 (Phosphodiesterase 4) | also measured
COC=C(c1cc(OC)cc(OC)c1)c1ccc(OC)c(OC)c1 | > 10000 nM | 6300 nM | 3.6 µM | –
CCOc1cc(C(=CC#N)c2ccc(OC)c(N)c2)ccc1OC | 19 nM | 31 nM | 0.047 µM | inhibition [2]: 65%; solubility at 4 h [3]: < 3 µg/mL; solubility at 4 h [4]: < 3 µg/mL; inhibition [5]: 76%
CC=C(c1ccc(OC)c(N)c1)c1ccc(OC)c(OCC)c1 | 110 nM | 2800 nM | 0.59 µM | –
COc1cc(OC)cc(C(=CC(C)=O)c2ccc(OC)c(OC)c2)c1 | > 10000 nM | 750 nM | 0.14 µM | –
CCOc1cc(C(=CC#N)c2ccc(N(C)C)cc2)ccc1OC | 31 nM | 130 nM | 0.052 µM | –
CCOc1cc(C(=CC#N)c2ccc(NC)cc2)ccc1OC | 55 nM | 140 nM | 0.041 µM | –
COc1ccc(/C=C\c2cc(OC)c(OC)c(OC)c2)cc1O [COMBRETASTATIN A4] | 0.74 nM | 11 nM | > 10 µM | inhibition [2]: 88%
COc1ccc(C(=CC#N)c2cc(OC)cc(OC)c2)cc1 | 1.2 nM | 440 nM | 3.8 µM | –
COc1ccc(C(=CC#N)c2cc(OC)c(OC)c(OC)c2)cc1N | 1.8 nM | 200 nM | > 10 µM | –
C=C(c1cc(OC)cc(OC)c1)c1ccc(OC)c(OC)c1 | > 10000 nM | 4800 nM | 2.2 µM | –
CCOc1cc(C(=CC#N)c2ccc(OC)c(OC(=O)[C@H](C)N)c2)ccc1OC.Cl | 17 nM | 57 nM | 0.069 µM | Stability (Plasma [6]): Unstable
C=C(c1ccc(OC)c(N)c1)c1ccc(OC)c(OCC)c1 | 38 nM | 380 nM | 0.68 µM | –
COc1cc(OC)cc(C(=CC(N)=O)c2ccc(OC)c(OC)c2)c1 | > 10000 nM | 5500 nM | 6.7 µM | –
C#CC=C(c1cc(OC)cc(OC)c1)c1ccc(OC)c(OC)c1 | > 10000 nM | 7200 nM | 3.5 µM | –
CCOc1cc(C(=CC#N)c2ccc(OC)c(OC(=O)CN)c2)ccc1OC.Cl | 19 nM | 58 nM | 0.049 µM | Stability (Plasma [6]): Unstable
CCOc1cc(C(=CC#N)c2cccc(OC)c2)ccc1OC | 450 nM | 230 nM | 0.11 µM | –
COc1cc(OC)cc(C(=CC#N)c2ccc(OC)c(NC(C)=O)c2)c1 | 92 nM | 66 nM | > 10 µM | inhibition [2]: 46%; inhibition [5]: 74%
COc1cc(C(=CC#N)c2cc(OC)c(OC)c(OC)c2)cc(OC)c1OC | > 10000 nM | 870 nM | 2.4 µM | –
CCOc1cc(C(=CC#N)c2ccc(S(C)(=O)=O)cc2)ccc1OC | > 10000 nM | 130 nM | 0.2 µM | –
CCOc1cc(C(=CC#N)c2ccc(OC)c(-n3cccc3)c2)ccc1OC | 49 nM | 67 nM | 0.07 µM | –
CCOc1cc(C(=CC#N)c2ccc(OC)c(OC)c2)ccc1OC | 200 nM | 180 nM | 0.083 µM | –
C=C(c1ccc(OC)c(O)c1)c1ccc(OC)c(OCC)c1 | 36 nM | 29 nM | 0.38 µM | –
CCOc1cc(C(=CC#N)c2ccc(OC)c(OCC)c2)ccc1OC | 440 nM | 48 nM | 0.07 µM | –
CCOc1cc(C(=CC#N)c2ccc(OC)c(F)c2)ccc1OC | 130 nM | 31 nM | 0.07 µM | –
COc1ccc(C(=CC#N)c2cc(OC)c(OC)c(OC)c2)cc1OC | 41 nM | 540 nM | 1.8 µM | –
CCOc1cc(C(=CC#N)c2cc(OC)cc(OC)c2)ccc1OC | 34 nM | 43 nM | 0.054 µM | Activity (HCT-116 [7]): 16%; inhibition [2]: 48%; inhibition [5]: 59%

Structure (SMILES) | IC50 (HCT-116 [1]) | IC50 (PBMC) | IC50 (Phosphodiesterase 4) | also measured
C=C(c1cc(OC)cc(OC)c1)c1ccc(OC)c(N)c1 | 13 nM | 330 nM | > 10 µM | –
COc1cc(OC)cc(/C(=C/C#N)c2ccc(OC)c(OC)c2)c1 | 110 nM | 650 nM | 0.73 µM | –
CC=C(c1cc(OC)cc(OC)c1)c1ccc(OC)c(O)c1 | 30 nM | 150 nM | > 10 µM | –
COc1ccc(C(=CC#N)c2ccc(OC)c(OC)c2)cc1OC | 140 nM | 600 nM | 0.31 µM | –
COc1cc(OC)cc(C(=Cc2ccccc2)c2ccc(OC)c(O)c2)c1 | > 10000 nM | > 10000 nM | > 10 µM | –
COc1cc(OC)cc(C(=CC#N)c2ccccc2)c1 | 970 nM | 2400 nM | 1.9 µM | –
COc1ccc(C(=CC#N)c2ccc(OC)c(OC)c2)cc1 | 24 nM | 350 nM | 0.19 µM | –
COc1cccc(C(=CC#N)c2ccc(OC)c(OC)c2)c1 | 310 nM | 660 nM | 0.16 µM | –
COc1cc(OC)cc(/C(=C\C#N)c2ccc(OC)c(OC)c2)c1 | 11 nM | 93 nM | 0.15 µM | –
CCOc1cc(C(=CC#N)c2ccc(OC)c(OC(=O)[C@@H](N)C(C)C)c2)ccc1OC.Cl | 22 nM | 67 nM | 0.12 µM | Stability (Plasma [6]): Unstable
COc1cc(OC)cc(C(=CC(=O)O)c2ccc(OC)c(OC)c2)c1 | > 10000 nM | > 10000 nM | > 10 µM | –
CCOc1cc(C(=CC#N)c2ccc(OC)c(C)c2)ccc1OC | 87 nM | 100 nM | 0.082 µM | –
COc1cccc(C(=CC#N)c2cc(OC)cc(OC)c2)c1 | 15 nM | 290 nM | 3.4 µM | inhibition [2]: 67%; inhibition [5]: 88%
CCOc1cc(C(=CC#N)c2ccc(OC)c(OC(=O)N(C)C)c2)ccc1OC | > 10000 nM | 240 nM | 0.12 µM | –
COc1cc(OC)cc(C(=CCCN(C)C)c2ccc(OC)c(OC)c2)c1 | > 10000 nM | > 10000 nM | > 10 µM | –
CCOc1cc(C(=CC#N)c2ccc(OC)c(O)c2)ccc1OC | 15 nM | 44 nM | 0.091 µM | –
C=C(c1cc(OC)cc(OC)c1)c1ccc(OC)c(O)c1 | 21 nM | 3000 nM | > 10 µM | –
COc1cc(OC)cc(C(=CC#N)c2ccc(OC)c(N)c2)c1 | 1.4 nM | 11 nM | 9.8 µM | inhibition [2]: 76%
CC=C(c1cc(OC)cc(OC)c1)c1ccc(OC)c(OC)c1 | 480 nM | 2600 nM | 1.5 µM | –
CCOc1cc(C(=C(F)F)c2ccc(OC)c(O)c2)ccc1OC | 74 nM | 54 nM | 0.36 µM | –
CCOc1cc(C(=CC#N)c2ccc(OC)c(NC(=O)[C@H](C)N)c2)ccc1OC.Cl | 40 nM | 27 nM | 0.15 µM | Stability (Plasma [8]): Stable; half-life [9]: 1620 min; solubility at 4 h [3]: 405 µg/mL; solubility at 4 h [4]: 1040 µg/mL
COc1cc(OC)cc(C(=CC#N)c2ccc(OC)c(O)c2)c1 | 2.5 nM | 1.2 nM | 2.4 µM | inhibition [2]: 77%
COc1cc(OC)cc(C(=CC#N)c2ccc(OC)c(OC)c2)c1 | 18 nM | 270 nM | 0.35 µM | inhibition [2]: 65%; inhibition [5]: 84%
CCC=C(c1cc(OC)cc(OC)c1)c1ccc(OC)c(OC)c1 | > 10000 nM | > 10000 nM | 2 µM | –
COC(=O)C=C(c1cc(OC)cc(OC)c1)c1ccc(OC)c(OC)c1 | > 10000 nM | 5400 nM | 1.3 µM | –

— ChEMBL document CHEMBL1914453, “1,1-Diarylalkenes as anticancer agents: dual inhibitors of tubulin polymerization and phosphodiesterase 4” (Bioorg Med Chem, 2011)
